Data set [1] relates to BV-2. The data set is described as follows: Anti-neuroinflammation in mouse BV-2 cells assessed as inhibition of LPS-induced NO production at 1 uM preincubated for 6 hrs followed by LPS addition measured after 24 hrs by Griess reagent based assay. It counts as functional. Summed up:
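BV-2 murine microglia were grown in DMEM with 10% FBS at 37 °C and 5% CO2, then seeded at 5 × 10³ cells/well. After 24 h, compound was added at 1 μM. LPS (500 ng/mL) followed 6 h later. After a further 24 h, medium was collected and NO was read at 540 nm with a colorimetric NO detection kit.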
Background: Nitrite, measured by Griess reagent, commonly stands in for NO production.

The target of data set [2] is Nitric oxide sythases; iNOS & nNOS (Homo sapiens) (UniProt P29475+P35228). As to the kind of experiment: Selectivity ratio of IC50 for human nNOS to IC50 for human iNOS. Format: protein assay. In outline: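 Human nNOS and human iNOS each converting [³H]arginine (10 nM) to [³H]citrulline, with [¹⁴C]citrulline (80−120 nM) as internal standard, in 50 mM HEPES at 37 °C for 1 h. Cofactors were NADP⁺, G6P/G6PDH, MgCl₂, FAD, FMN and BH₄; nNOS also had calmodulin, CaCl₂ and glutathione. Eight concentrations (0.01−10 μM). Stopped with MES, passed over cation-exchange resin, filtrate counted. Background set with 10 μM AMT. Each IC50 from a curve, repeated three times.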
Sequence of Nitric oxide sythases; iNOS & nNOS (Homo sapiens) (P29475 whole entry, looked up): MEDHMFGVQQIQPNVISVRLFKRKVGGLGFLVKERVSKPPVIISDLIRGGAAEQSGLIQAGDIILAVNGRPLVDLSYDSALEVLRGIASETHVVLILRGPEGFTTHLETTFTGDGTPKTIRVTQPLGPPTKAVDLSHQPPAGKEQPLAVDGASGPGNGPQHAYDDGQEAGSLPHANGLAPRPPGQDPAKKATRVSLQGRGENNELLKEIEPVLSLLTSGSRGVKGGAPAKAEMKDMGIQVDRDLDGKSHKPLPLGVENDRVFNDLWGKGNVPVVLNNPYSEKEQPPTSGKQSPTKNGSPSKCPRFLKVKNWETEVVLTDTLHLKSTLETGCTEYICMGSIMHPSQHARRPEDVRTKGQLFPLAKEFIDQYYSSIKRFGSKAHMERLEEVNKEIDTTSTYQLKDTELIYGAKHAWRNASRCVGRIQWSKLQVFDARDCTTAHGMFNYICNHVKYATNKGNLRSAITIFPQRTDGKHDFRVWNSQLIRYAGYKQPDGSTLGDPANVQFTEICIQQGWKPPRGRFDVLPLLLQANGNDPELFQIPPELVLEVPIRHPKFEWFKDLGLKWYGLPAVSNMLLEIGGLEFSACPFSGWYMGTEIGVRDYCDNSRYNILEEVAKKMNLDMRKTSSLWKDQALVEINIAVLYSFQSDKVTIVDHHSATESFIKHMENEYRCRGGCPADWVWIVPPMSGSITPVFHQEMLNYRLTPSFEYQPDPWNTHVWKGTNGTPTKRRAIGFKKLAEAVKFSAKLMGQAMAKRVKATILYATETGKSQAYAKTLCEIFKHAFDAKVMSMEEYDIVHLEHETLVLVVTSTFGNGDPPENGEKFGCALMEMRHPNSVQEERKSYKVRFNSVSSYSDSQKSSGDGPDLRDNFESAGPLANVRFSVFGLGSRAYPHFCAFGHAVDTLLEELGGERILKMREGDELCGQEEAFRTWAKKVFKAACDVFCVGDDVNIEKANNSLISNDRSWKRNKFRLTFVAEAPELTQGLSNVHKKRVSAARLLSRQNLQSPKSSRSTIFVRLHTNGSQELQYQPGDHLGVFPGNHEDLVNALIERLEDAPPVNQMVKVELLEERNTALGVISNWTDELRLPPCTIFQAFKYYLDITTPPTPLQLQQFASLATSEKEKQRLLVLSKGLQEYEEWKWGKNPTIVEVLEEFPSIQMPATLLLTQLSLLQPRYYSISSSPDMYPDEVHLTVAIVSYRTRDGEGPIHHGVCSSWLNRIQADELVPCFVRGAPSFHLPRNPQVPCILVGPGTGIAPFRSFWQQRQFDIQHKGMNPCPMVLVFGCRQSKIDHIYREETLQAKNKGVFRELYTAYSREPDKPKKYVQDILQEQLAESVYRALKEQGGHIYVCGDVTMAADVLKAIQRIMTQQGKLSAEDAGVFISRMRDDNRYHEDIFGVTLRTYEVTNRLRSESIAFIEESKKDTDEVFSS
Sequence of Nitric oxide sythases; iNOS & nNOS (Homo sapiens) (P35228 whole entry, looked up): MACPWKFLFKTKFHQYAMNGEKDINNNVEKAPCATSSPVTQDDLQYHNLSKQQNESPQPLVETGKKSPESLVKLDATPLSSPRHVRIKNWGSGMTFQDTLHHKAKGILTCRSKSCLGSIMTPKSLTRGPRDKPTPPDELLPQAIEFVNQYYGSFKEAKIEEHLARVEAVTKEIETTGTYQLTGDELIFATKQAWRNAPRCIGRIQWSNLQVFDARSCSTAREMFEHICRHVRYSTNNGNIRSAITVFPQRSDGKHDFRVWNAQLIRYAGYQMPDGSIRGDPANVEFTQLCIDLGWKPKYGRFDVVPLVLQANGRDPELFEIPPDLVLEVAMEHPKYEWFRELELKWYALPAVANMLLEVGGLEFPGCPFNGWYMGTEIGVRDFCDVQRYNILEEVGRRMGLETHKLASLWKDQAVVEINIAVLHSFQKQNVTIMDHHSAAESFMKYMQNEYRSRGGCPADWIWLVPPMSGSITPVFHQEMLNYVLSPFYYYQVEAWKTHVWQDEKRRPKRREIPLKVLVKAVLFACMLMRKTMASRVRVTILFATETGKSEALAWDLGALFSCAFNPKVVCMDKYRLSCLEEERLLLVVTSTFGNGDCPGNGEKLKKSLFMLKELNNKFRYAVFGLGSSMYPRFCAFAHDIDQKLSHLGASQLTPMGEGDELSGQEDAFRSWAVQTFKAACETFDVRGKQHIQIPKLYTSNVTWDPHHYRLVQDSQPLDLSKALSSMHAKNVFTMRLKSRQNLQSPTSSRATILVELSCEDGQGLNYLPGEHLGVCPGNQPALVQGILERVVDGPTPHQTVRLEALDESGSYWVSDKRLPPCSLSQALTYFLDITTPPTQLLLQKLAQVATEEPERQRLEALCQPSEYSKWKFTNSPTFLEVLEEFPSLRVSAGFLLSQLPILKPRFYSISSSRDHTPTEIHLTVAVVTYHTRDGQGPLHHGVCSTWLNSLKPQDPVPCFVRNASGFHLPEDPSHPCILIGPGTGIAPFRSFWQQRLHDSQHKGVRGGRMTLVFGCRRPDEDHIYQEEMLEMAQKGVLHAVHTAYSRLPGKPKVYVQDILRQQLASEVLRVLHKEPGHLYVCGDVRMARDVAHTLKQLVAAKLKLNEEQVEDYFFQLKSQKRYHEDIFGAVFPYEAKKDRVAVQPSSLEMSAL

The target of data set [3] is T1, Nitric oxide synthase 3 (Homo sapiens, UniProt P29474).
T1 sequence (P29474 whole entry): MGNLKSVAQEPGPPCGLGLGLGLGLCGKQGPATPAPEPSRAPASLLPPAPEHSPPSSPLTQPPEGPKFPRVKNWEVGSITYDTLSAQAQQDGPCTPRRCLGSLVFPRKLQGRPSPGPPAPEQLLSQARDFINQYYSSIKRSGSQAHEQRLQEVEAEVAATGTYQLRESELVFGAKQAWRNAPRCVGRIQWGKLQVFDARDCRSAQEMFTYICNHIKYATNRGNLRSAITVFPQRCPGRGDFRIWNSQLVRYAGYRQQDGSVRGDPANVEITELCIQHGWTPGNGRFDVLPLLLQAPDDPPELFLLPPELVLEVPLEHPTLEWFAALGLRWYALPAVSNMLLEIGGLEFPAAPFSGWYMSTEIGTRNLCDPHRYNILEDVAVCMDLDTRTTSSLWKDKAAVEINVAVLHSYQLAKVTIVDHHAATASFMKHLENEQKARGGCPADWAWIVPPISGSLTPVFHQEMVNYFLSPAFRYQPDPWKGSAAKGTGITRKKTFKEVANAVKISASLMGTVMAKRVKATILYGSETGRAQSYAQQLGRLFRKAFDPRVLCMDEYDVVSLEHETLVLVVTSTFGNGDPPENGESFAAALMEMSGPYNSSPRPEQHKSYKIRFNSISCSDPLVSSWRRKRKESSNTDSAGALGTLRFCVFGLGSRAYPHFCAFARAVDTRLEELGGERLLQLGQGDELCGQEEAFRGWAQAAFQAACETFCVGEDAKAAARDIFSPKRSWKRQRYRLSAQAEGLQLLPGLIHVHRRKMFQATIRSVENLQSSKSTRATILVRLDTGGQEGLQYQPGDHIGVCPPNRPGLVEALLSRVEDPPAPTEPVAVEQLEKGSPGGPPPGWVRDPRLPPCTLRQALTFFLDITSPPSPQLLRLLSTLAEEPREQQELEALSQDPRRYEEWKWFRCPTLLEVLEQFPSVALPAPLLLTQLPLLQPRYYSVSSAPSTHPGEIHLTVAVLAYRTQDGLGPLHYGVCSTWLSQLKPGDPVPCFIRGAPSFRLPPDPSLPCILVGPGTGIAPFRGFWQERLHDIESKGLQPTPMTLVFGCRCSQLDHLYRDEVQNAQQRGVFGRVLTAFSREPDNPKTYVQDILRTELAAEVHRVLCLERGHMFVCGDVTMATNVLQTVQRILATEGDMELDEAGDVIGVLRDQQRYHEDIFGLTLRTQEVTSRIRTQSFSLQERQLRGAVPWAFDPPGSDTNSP
The data set is described as follows: Inhibition of human eNOS assessed as reduction in L-[3H]-citrulline level using L-[3H]-arginine as substrate incubated for 1 hr.

Data set [4] deals with Nitric oxide synthase, inducible (Homo sapiens, UniProt P35228). As to the kind of experiment: Inhibition of human iNOS assessed as reduction in L-[3H]-citrulline level using L-[3H]-arginine as substrate incubated for 1 hr.
Sequence of Nitric oxide synthase, inducible (P35228 whole entry): as the sequence (P35228 whole entry, looked up) above
The target in data set [5] is Nitric oxide synthase 1 (Homo sapiens, UniProt P29475). The data set is described as follows: Inhibition of human nNOS assessed as reduction in L-[3H]-citrulline level using L-[3H]-arginine as substrate incubated for 1 hr.
Sequence of Nitric oxide synthase 1 (P29475 whole entry): as the sequence (P29475 whole entry, looked up) above
Data set [6] is filed under the species Homo sapiens. As to the kind of experiment: Selectivity ratio of IC50 for human eNOS to IC50 for human iNOS. In outline: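 Human iNOS, eNOS or nNOS was incubated 1 h at 37 °C in 50 mM HEPES with 10 nM [3H]arginine and [14C]citrulline internal standard. Cofactors were NADP⁺, G6P, G6P dehydrogenase, MgCl2, FAD, FMN and BH4. eNOS and nNOS reactions also contained 25 nM calmodulin, 0.5 mM CaCl2 and 3.5 mM glutathione. Reactions were stopped with MES and passed through cation exchange resin, and [3H]citrulline was counted. Background was set with 10 μM AMT. IC50 values came from eight concentrations (0.01–10 μM), in three repeated experiments.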

Data set [7] can be described thus: Effective permeability of compound in PBS buffer at pH 7.4 at 200 uM incubated for 17 hrs by PAMPA-BBB assay. Format: ADME. The note with it: read-out: Peff. Summed up:
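PAMPA-BBB: the donor filter was coated with porcine brain lipid (20 mg/mL in dodecane). Compound was loaded at 200 μM in 10 mM PBS pH 7.4, with PBS as acceptor. Plates were incubated 17 h at 25 °C in saturated humidity with 100 rpm orbital shaking. Donor and acceptor concentrations were read by UV and Pe was calculated from the flux equation. Values are the mean of triplicates with SD.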
In general terms: PAMPA measures passive passage across an artificial lipid membrane.

Data set [8] in a line: AUC (0 to infinity) in Balb/c mouse blood at 30 mg/kg, po administered as single dose measured upto 24 hrs by LC-MS analysis. Format: ADME, organism-based. Also noted: route oral, dose 30 mg/kg, time <=24. Summed up: (§1)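 Male BALB/c mice were fasted 16 h and then given a single intragastric dose of 30 mg/kg. Blood and brain were collected after decapitation at 5, 10, 15 and 30 min and at 1, 2, 6, 8, 12 and 24 h. Plasma was obtained by centrifugation and brains were homogenized in saline. Samples underwent methanol protein precipitation and single-quadrupole LC-MS on a C18 column at 30 °C, using isocratic 40% acetonitrile with 0.1% formic acid.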

Data set [9] can be described thus: Half life in Balb/c mouse blood at 30 mg/kg, po administered as single dose measured upto 24 hrs by LC-MS analysis. It counts as ADME, organism-based. In outline:
as §1

A short description of data set [10]: Cmax in Balb/c mouse brain at 30 mg/kg, po administered as single dose measured upto 24 hrs by LC-MS analysis. Format: ADME, organism-based. Also noted: route oral, dose 30 mg/kg, time <=24. Summed up: as §1
The nature of data set [11]: Cmax in Balb/c mouse blood at 30 mg/kg, po administered as single dose measured upto 24 hrs by LC-MS analysis. It counts as ADME, organism-based. Also on record: route oral, dose 30 mg/kg, time <=24. Summed up:
as §1

Data set [12] is described as follows: AUC (0 to infinity) in Balb/c mouse brain at 30 mg/kg, po administered as single dose measured upto 24 hrs by LC-MS analysis. Format: ADME, organism-based. Also on record: route oral, dose 30 mg/kg, time <=24. Summed up:
as §1

The nature of data set [13]: Half life in Balb/c mouse brain at 30 mg/kg, po administered as single dose measured upto 24 hrs by LC-MS analysis. It counts as ADME, organism-based. Summed up: as §1

pIC50: −log10 of the molar value. Activity calls are given as the source filed them. The rule behind the calls is not given here.

The term pIC50 denotes the negative decadic logarithm of the IC50, by convention in mol/L. A word on the AUC(0-inf): it is total exposure, with the tail of the curve extrapolated. The low end stands for less exposure, the high end for more exposure. As a reminder, the half-life is how long it takes for the measured level to halve. A high value points to slow decline. In general, Cmax refers to the maximum level reached in the sampled fluid or tissue.

Turning to `O=C(/C=C/c1ccc(Cl)c(Cl)c1)N[C@@H](Cc1ccc(F)cc1)C(=O)O`, the result in [1] was Active. Further, the Ratio IC50 in data set [2] came to 149; in [6], 165. For the same compound, the figures for the negative logarithm of the IC50 (pIC50) in [3], in data set [4] and in data set [5] were 3.79, 6.00 and 3.83, respectively.
In the case of `O=C(/C=C/c1ccccc1Cl)N[C@@H](Cc1ccc(F)cc1)C(=O)O`, in data set [1], the outcome was Active. Also, the Ratio IC50 worked out at 153 in data set [2] and 180 in data set [6]. Also, the pIC50 in [3] is 3.83; in data set [4], 6.09; in data set [5], 3.90.
As for `CC(C)C[C@H](NC(=O)/C=C/c1ccc(Cl)c(Cl)c1)C(=O)O`, the result in data set [1] was Active. For the same compound, the Ratio IC50 in data set [2] and in data set [6] was 39 each time. Moreover, the results for the negative-log IC50 (pIC50) in data set [3], in data set [4] and in data set [5] were 4.53, 6.12 and 4.53, respectively.
`CC(=N)NCc1cccc(CN)c1` [1400W]: in data set [7], the Papp at 17 h, 200 µM came out at 3.18 ×10⁻⁶ cm/s.
On to `COc1cc(/C=C/C(=O)N[C@H](Cc2ccc(O)cc2)C(=O)O)ccc1O`, for which the area under the curve AUC(0-inf) in data set [8] came out at 3450 ng·h/mL; in data set [12], 567 ng·h/mL. In addition, the half-life in data set [9] was 1.2 h; in [13], 0.9 h. Moreover, the results for the highest concentration (Cmax) in data set [10] and in data set [11] were 40.2 ng/mL and 1000 ng/mL, respectively. Also, the Ratio IC50 was found to be 45 in data set [2] and 52 in data set [6]. Also, the negative-log IC50 (pIC50) is 4.33 in data set [3], 6.05 in data set [4] and 4.39 in data set [5]. Also, in data set [7], the Papp at 17 h, 200 µM amounted to 1.23 ×10⁻⁶ cm/s.

For the origin of these results see ChEMBL document CHEMBL5046219, “Optimization of N-Phenylpropenoyl-l-amino Acids as Potent and Selective Inducible Nitric Oxide Synthase Inhibitors for Parkinson's Disease” (J Med Chem, 2021).
